Calls of active or inactive are those of the source. No cut-off for these calls is given here.
Tests used:
Glycine max = test: Inhibition of soybean lipoxygenase using sodium linoleate substrate at 100 uM
Outline: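 Soybean lipoxygenase (0.2 mL of 1/9 × 10^-4 w/v solution in saline) incubated at room temperature with compound in ethanol and sodium linoleate 100 µM. Conversion to 13-hydroperoxylinoleic acid recorded at 234 nm, compared against caffeic acid 600 µM as standard inhibitor.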

[1] = Antioxidant activity assessed as inhibition of linoleic acid peroxidation at 100 uM by AAPH assay by UV spectrometry; format: functional
Outline: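 Linoleic acid dispersion (10 µL of 16 mM) in 0.05 M phosphate buffer pH 7.4 at 37 °C; oxidation started under air by adding 50 µL of 40 mM AAPH, with 10 µL aliquots of compound present. Conjugated diene hydroperoxide formation followed as rise in absorbance at 234 nm; blank run contained same DMSO level.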

[2] = tested on: Radical scavenging activity; test: Antioxidant activity assessed as reduction of DPPH radical generation at 50 uM incubated for 20 mins at room temperature; format: functional; design: scale not given: the % may be the effect or the level left
Outline: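 DPPH radical interaction in ethanol, compound final 50 µM (equimolar with DPPH); ethanol as control. Absorbance at 517 nm read after 20 min at room temperature.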

inhibition (Glycine max) [%]	SMILES	inhibition [1] [%]	Activity [2]
83	COC(=O)[C@@H]1N=C(SCc2ccccc2)[C@H]2C(=O)N(c3ccccc3)C(=O)[C@H]21 (relative stereo)	98	15%
–	COC(=O)[C@H]1N=C(SC)[C@H]2C(=O)N(c3ccccc3)C(=O)[C@H]21 (relative stereo)	84	8%
91	CCCCSC1=N[C@@H](C(=O)OC)[C@@H]2C(=O)N(c3ccccc3)C(=O)[C@H]12 (relative stereo)	82	11%
44	COC(=O)[C@H]1N=C(SC(C)C)[C@H]2C(=O)N(c3ccccc3)C(=O)[C@H]21 (relative stereo)	72	13%
43	CCCSC1=N[C@@H](C(=O)OC)[C@@H]2C(=O)N(c3ccccc3)C(=O)[C@H]12 (relative stereo)	86	7%
26	CCSC1=N[C@H](C(=O)OC)[C@@H]2C(=O)N(c3ccccc3)C(=O)[C@H]12 (relative stereo)	89	inactive
56	CCCCSC1=N[C@H](C(=O)OC)[C@@H]2C(=O)N(c3ccccc3)C(=O)[C@H]12 (relative stereo)	89	7%
64	CC(Cc1ccc(O)c(O)c1)C(C)Cc1ccc(O)c(O)c1 (stereo not drawn)	–	81%
73	COC(=O)[C@H]1N=C(SCc2ccccc2)[C@H]2C(=O)N(c3ccccc3)C(=O)[C@H]21 (relative stereo)	76	11%
81	CCSC1=N[C@@H](C(=O)OC)[C@@H]2C(=O)N(c3ccccc3)C(=O)[C@H]12 (relative stereo)	91	11%
51	COC(=O)[C@@H]1N=C(SC)[C@H]2C(=O)N(c3ccccc3)C(=O)[C@H]21 (relative stereo)	93	26%
49	COC(=O)[C@@H]1N=C(SC(C)C)[C@H]2C(=O)N(c3ccccc3)C(=O)[C@H]21 (relative stereo)	89	12%
39	CCCSC1=N[C@H](C(=O)OC)[C@@H]2C(=O)N(c3ccccc3)C(=O)[C@H]12 (relative stereo)	86	9%
–	Cc1c(C)c2c(c(C)c1O)CCC(C)(C(=O)O)O2 (stereo not drawn)	63	–

From ChEMBL document CHEMBL2069194, “Synthesis of sulfur containing dihydro-pyrrolo derivatives and their biological evaluation as antioxidants” (Bioorg Med Chem, 2012)
